Bioassay records from PubChem BioAssay.
STAT3 blocker: STAT3 signaling inhibition; U3A cells, IL-6 STAT3-luciferase reporter, luminescence; host cell line lacks STAT1; inhibition, % at 5.5 µM; hit rate 0.89% among 190,000; AID 862;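 active = inhibition above the mean inhibition across all screened compounds plus 3 SD, cut at about 44% in these data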
STAT3 act: increases IL-6 driven STAT3 reporter signal; U3A cells, IL-6 STAT3-luciferase reporter, luminescence; 100% = signal with IL-6 EC80 alone; hit rate 0.91% among 190,000; activation (% of control), % at 5.6 µM;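 active = activation above the screen-wide mean of compound activation plus 3 SD, cut at about 130% in these data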
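Test system: STAT3-luciferase reporter U3A cells; Detection: reporter luminescence signal; Times: 1 h compound pre-exposure, 6 h IL-6 stimulation, 37 °C; Benchmarks: IL-6-only high control; Also added: IL-6 stimulus at 33 ng/mL final.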
APP 5'UTR act: APP 5'UTR luciferase reporter activation | SH-SY5Y APP 5'UTR luciferase reporter, luminescence; zero percent = DMSO vehicle wells | activation, % at 2 µM | hit rate 1% among 190,000;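 active = activation above a set limit, based on mean plus 3 SD of controls, cut at about 140% in these data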
STAT1 blocker: reduces IFN-gamma driven STAT1 reporter signal | NIH 3T3 STAT1-luciferase reporter, luminescence | inhibition, % at 5.5 µM | hit rate 0.35% among 200,000 | AID 920;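 active = inhibition above a set limit, the mean inhibition across all tested compounds plus 3 SD, cut at about 34% in these data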
NF-kB neuron act: compounds increasing NF-kB expression in human neuronal cells; hit rate 1.6% among 190,000; fold change at 12.5 µM; NF-kB reporter expression; active compounds read high; in the data active = fold change above about 3.3
STAT1 activator: STAT1 signaling activation. NIH 3T3 STAT1-luciferase reporter, IFN-gamma, luminescence; 100% = IFN-gamma alone, no compound. activation (% of control), % at 5.5 µM. hit rate 2.6% among 200,000;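 active = activation above the screen-wide mean activation plus 3 SD, cut at about 130% in these data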
Each line names hits and unclear results; the compound was inactive in the other large screens. Most compounds without a hit are left out; they make up all but 5.1% or so of the library.

CC(C)CN(CC(C)C)S(=O)(=O)N1CCC(C(=O)NCc2ccc3c(c2)OCO3)CC1	none
Cc1ccc(C2=NN3C(C2)c2ccccc2OC32C(=O)Nc3ccccc32)cc1 (configuration not stated)	APP 5'UTR act 203.7, NF-kB neuron act 8.67
Cn1cc([N+](=O)[O-])c(C(=O)Nc2ccc3nc(-c4ccccc4)[nH]c3c2)n1	none
Cn1c(=NC(=O)c2ccco2)sc2ccccc21	APP 5'UTR act 156, NF-kB neuron act 4.6
COc1ccc(/C(N)=N/OC(=O)/C=C/c2ccccc2)cc1	none
CC(C)C(=O)Nc1ccc(NC(=O)c2cccnc2)cn1	none
Cc1ccc(C(=O)N/N=C2\CCCc3ccccc32)c(C)c1	STAT1 activator 129
O=C(Nc1cccc(F)c1)Nc1ccccn1	STAT1 activator 148
Clc1ccc(C2=Nn3c(nnc3-c3cccs3)SC2)cc1	none
CC(CC(=O)N1CCc2ccccc21)c1ccccc1 (configuration not stated)	none (no result: APP 5'UTR act)
O=Cc1s/c(=N\S(=O)(=O)c2ccccc2)n(CCCCl)c1Cl	STAT1 activator 136
Oc1csc(Cc2nc(-c3ccccc3F)cs2)n1	STAT1 activator 143.7
Cc1cccc(NC(=S)NNC(=O)c2ccc3c(c2)OCO3)c1	none
O=C(Cc1ccc([N+](=O)[O-])cc1)NCc1ccccn1	none
Cc1cccc(/C=N/Nc2nncc3ccccc23)c1	STAT3 blocker 84, APP 5'UTR act 208, STAT1 blocker 52
Cc1cc(C)c2ccc3c(C)c(C)nc3c2[nH]1	none
C=CCOc1ccccc1CNc1ccc2c(c1)OCCO2	STAT3 blocker 70.4, STAT1 blocker 42.6
Nc1cccc(CCc2nc3cc4ccccc4cc3[nH]2)c1	NF-kB neuron act 4.21, STAT1 activator 131.3
O=c1oc2ccccc2c2c1nnn2CCO	none
Nc1ccccc1SCc1cn2ccccc2n1	STAT1 activator 146
NC(=O)c1ccccc1NC(=O)/C=C/C(=O)O	none
Cc1ccc(C(=O)Nc2ncc3c(Cl)cccc3n2)cc1	STAT3 blocker 63, APP 5'UTR act 141
COC(=O)c1ccc(CSC2=NCCS2)cc1	STAT1 activator 129.9
CC(C)c1ccc(Nc2ncccc2C(=O)O)cc1	APP 5'UTR act 140, STAT1 activator 143
O=C(NN=C1c2ccccc2-c2ccccc21)c1ccccn1	none
CCC12CN3CCN(CC(C3)/C1=N\NC(=O)c1ccc(F)cc1)C2	none
Cc1c(CN(C)C(=O)c2ccc(Br)o2)cnn1C	none
CSCCC(NC(=O)c1ccc([N+](=O)[O-])cc1Cl)C(=O)OCC(=O)C12CC3CC(CC(C3)C1)C2 (configuration not stated)	none
CCCc1cc(C(=O)NCc2ccc(OC)cc2)no1	none
Cn1c(SCC(=O)NCc2ccc(F)cc2)nc2c([nH]c3ccccc32)c1=O	STAT3 act 133.3
CN(C)c1ccc(N=Cc2nc(-c3ccccc3)oc2OC(=O)c2ccccc2)cc1	APP 5'UTR act 155
CC(C)Cn1c(N)c(C(=O)CSc2ncnc3sc4c(c23)CCCC4)c(=O)n(C)c1=O	none
COc1ccc(C2Nc3ccccc3C(=O)N2c2ccc(C)cc2)cc1COc1ccccn1 (configuration not stated)	STAT1 activator 131
C/C(=N\N=C\c1ccccc1F)c1nnn(-c2nonc2N)c1C	STAT1 activator 142.0
O=C(COc1ccccc1-c1ccccc1)N/N=C/c1cccc2ccccc12	NF-kB neuron act 4.1
O=C(c1ccccc1)c1ccc(N2CCOCC2)c(F)c1	STAT1 activator 132.7
CC(C)c1ccc(-n2ccnc2SCC(=O)O)cc1	none
Cc1cccc2nc(=S)n(C(=O)c3ccco3)n12	STAT3 act 134, APP 5'UTR act 146, NF-kB neuron act 12, STAT1 activator 197
O=C(COc1ccccc1)n1nc(-c2ccc(Cl)cc2)nc1NCc1ccco1	STAT1 activator 143.4
Cc1ccc(NC(=O)NNC(=O)c2snnc2C)cc1	none
CC(=O)Oc1oc(-c2ccccc2)nc1/C=N/c1ccccn1	STAT1 activator 129
OCCSc1nc(-c2cccnc2)nc2ccccc12	none
O=C(N/N=C/c1c(O)ccc2ccccc12)c1[nH]ncc1Br	none
CC(C)c1ccc2oc(-c3ccc(NC(=O)c4ncn[nH]4)cc3)nc2c1	STAT1 activator 136
Nc1ccc2oc(-c3cccs3)nc2c1	STAT1 activator 149
COC(=O)c1cccc(NC(=O)c2cccc(OC)c2)c1	STAT1 activator 131
Cc1nn(-c2ccccc2)c(N2CCCC2)c1/C=N/NC(=S)Nc1ccccc1F	STAT1 activator 129
N/C(=N\OC(=O)c1ccco1)c1ccc(Cl)cc1	APP 5'UTR act 158, STAT1 activator 137
O=C(Cc1sc(-c2ccccc2Cl)nc1-c1ccccc1)Nc1ccc(F)cc1	none (no result: APP 5'UTR act)
CC(C)c1ccc(NC(=O)c2cccnc2)cc1	STAT1 activator 143
Cc1ccc(/C(O)=C2/C(=O)C(=O)N(Cc3cccnc3)C2c2ccccn2)cc1 (configuration not stated)	none
Cc1ccc(NC(=O)c2ccc3nc[nH]c3c2)cc1C	STAT1 activator 143
O=C(O)c1ccc(NC(=O)c2cn(-c3ccccc3)nc2-c2ccc(F)cc2)cc1	STAT1 activator 135.1
COc1ccc(/C=C/C(=O)O/N=C(\N)c2ccccc2)cc1OC	STAT1 activator 137
COc1ccc(-c2noc(-c3cccnc3)n2)cc1OC	STAT1 activator 140
COc1cc2c(cc1C=O)OC(C)C2 (configuration not stated)	none
CSc1nsc(/C=C/Nc2ccc(C)c(C)c2)c1C#N	none
Cc1ccccc1/C(N)=N/OC(=O)/C=C/c1ccccc1	NF-kB neuron act 3.9
Cc1sc(=NC(=O)c2ccco2)n(C)c1-c1ccc(F)cc1	none
CCCCn1c(-c2ccccc2)cnc1SCC(=O)NCCc1ccc(OC)c(OC)c1	STAT1 activator 134.1 (no result: APP 5'UTR act)
Cc1ccc(NC(=O)c2ccc(N3C(=O)C4CC=C(Cl)CC4C3=O)cc2)cc1 (configuration not stated)	none (no result: APP 5'UTR act)
COc1ccccc1CN1CCN(Cc2nc(-c3cccs3)no2)CC1	none
C/C(=N\N=c1/sc2ccccc2n1C)c1ccccn1	STAT1 activator 142
COc1ccc2nc(NC(=O)Cc3cccs3)sc2c1	STAT1 activator 136
O=C(O)c1cccc(NC(=S)N/N=C/c2ccccc2OCc2ccc(Br)cc2)c1	none
O=c1oc2ccccc2cc1-c1csc(Cc2nc(-c3ccc(Cl)cc3)cs2)n1	none
O=C1C(=C(O)c2ccccc2)C(=O)c2ccccc21	none
O=S(=O)(/N=C(\c1ccccc1F)N1CCCCC1)c1ccccc1	none
Cc1[nH]n(-c2ccc(Cl)cc2)c(=O)c1C(=O)c1ccccc1	none
